Assay results taken from ChEMBL document CHEMBL4257586, “Polyheteroaryl Oxazole/Pyridine-Based Compounds Selected in Vitro as G-Quadruplex Ligands Inhibit Rock Kinase and Exhibit Antiproliferative Activity” (J Med Chem, 2018).

Test system: HEK293
Assay: Antiproliferative activity against HEK293 cells after 72 hrs by MTS assay
Assay type: cell-based
Settings: Homo sapiens, HEK293, 72 h
Summary of the method: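 Cells seeded at day 0 in 96-well plates, serial compound dilutions added at day 1; viable cells read 72 h after drug addition by MTS tetrazolium assay, in triplicate. IC50 taken as concentration halving cell growth. One first trial, then two additional experiments on selected compounds.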

SMILES: c1cc(-c2cnco2)nc(-c2cnc(-c3cccc(-c4ncc(-c5cccc(-c6cnco6)n5)o4)n3)o2)c1
- IC50: 457 nM
